Data reported in ChEMBL document CHEMBL2331413, “Novel in vivo active anti-malarials based on a hydroxy-ethyl-amine scaffold” (Bioorg Med Chem Lett, 2013).

Tests used:
[1] = test system: Plasmodium falciparum; assay: Antimalarial activity against chloroquine-resistant Plasmodium falciparum K1 infected in RBC by [3H]hypoxanthine incorporation assay in presence of 0.5 % albumax; type: functional, organism-based
[2] = test system: Plasmodium falciparum; assay: Antimalarial activity against chloroquine-sensitive Plasmodium falciparum NF54 infected in RBC after 72 hrs by [3H]hypoxanthine incorporation assay in presence of 50 % serum; type: functional, organism-based
[3] = test system: Plasmodium falciparum; assay: Antimalarial activity against chloroquine-resistant Plasmodium falciparum K1 infected in RBC by [3H]hypoxanthine incorporation assay in presence of 50 % serum; type: functional, organism-based
[4] = test system: Plasmodium falciparum; assay: Antimalarial activity against chloroquine-sensitive Plasmodium falciparum NF54 infected in RBC after 72 hrs by [3H]hypoxanthine incorporation assay in presence of 0.5 % albumax; type: functional, organism-based
[5] = test system: Plasmodium berghei; assay: Antimalarial activity against GFP-transfected Plasmodium berghei ANKA in mouse blood assessed as inhibition of schizont maturation compound incubated for 16 hrs followed by 8 hrs of [3H]hypoxanthine incorporation; type: functional, organism-based
[6] = test system: Plasmodium falciparum; assay: Antimalarial activity against chloroquine-sensitive Plasmodium falciparum NF54 infected in RBC after 48 hrs by [3H]hypoxanthine incorporation assay in presence of 0.5 % albumax; type: functional, organism-based
[7] = test system: Plasmodium falciparum; assay: Antimalarial activity against chloroquine-sensitive Plasmodium falciparum NF54 infected in RBC after 24 hrs by [3H]hypoxanthine incorporation assay in presence of 0.5 % albumax; type: functional, organism-based
[8] = Metabolic stability in mouse liver microsomes; type: ADME, Microsome; conditions: read-out: Stability
Procedure, shortened: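 In vitro metabolic stability was measured with a mouse liver microsomal preparation and expressed as intrinsic clearance in µl/(min mg).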

IC50 [5] [nM]	IC50 [7] [nM]	microsomal CLint [8] [µL/min/mg]	Compound	IC50 [1] [nM]	IC50 [2] [nM]	IC50 [3] [nM]	IC50 [4] [nM]	IC50 [6] [nM]
–	–	–	CCN(CC)Cc1cc(Nc2ccc(C(=O)N[C@@H](Cc3ccccc3)[C@H](O)CNC3CCCC3)cc2)ccc1O	54	51	44	78	–
> 500	235	–	C[C@@H](NC[C@@H](O)[C@H](Cc1ccccc1)NC(=O)c1cccc(O)c1CN1CCCCC1)c1ccccc1	–	5.9	–	4.9	< 7.8
–	–	–	CCN(CC)Cc1cc(Nc2cccc(C(=O)N[C@@H](Cc3ccccc3)[C@H](O)CNC3CCCC3)c2)ccc1O	30	67	127	23	–
–	–	–	CCCN(CCC)C(=O)c1cccc(C(=O)N[C@@H](Cc2ccccc2)[C@H](O)CNC2CCCC2)c1	12	–	36	7.1	–
> 500	> 500	860	C[C@@H](NC[C@@H](O)[C@H](Cc1ccccc1)NC(=O)c1ccc(C(=O)N2CCCCC2)cc1)c1ccccc1	–	1.3	–	0.9	–
143	20	74	CCCN(CCC)Cc1cc(C2CCC(NC[C@@H](O)[C@H](Cc3ccccc3)NC(=O)c3ccc(N4CCN(C)CC4)cc3)CC2)ccc1O (stereo partly drawn)	–	–	–	19	19
–	–	908	C[C@@H](NC[C@@H](O)[C@H](Cc1ccccc1)NC(=O)c1cccc(S(=O)(=O)N2CCN(C)CC2)c1)c1ccccc1	–	138	–	98	–
> 500	> 500	> 1250	CCCN(CCC)C(=O)c1ccc(C(=O)N[C@@H](Cc2ccccc2)[C@H](O)CN[C@H](C)c2ccccc2)cc1	–	6.5	–	1.6	–
–	–	–	CCCN(CCC)Cc1cc(CNC[C@@H](O)[C@H](Cc2ccccc2)NC(=O)c2ccc(Nc3ccnc(C)c3)cc2)ccc1O	149	80	93	158	–
–	–	–	C[C@@H](NC[C@@H](O)[C@H](Cc1ccccc1)NC(=O)c1ccc(CN2CCCCC2)c(O)c1)c1ccccc1	< 7.8	5.9	7.8	4.9	–
> 500	> 500	75	C[C@@H](NC[C@@H](O)[C@H](Cc1ccccc1)NC(=O)c1ccc(C(=O)N2CCN(C)CC2)cc1)c1ccccc1	–	< 0.6	–	0.6	–
> 500	151	–	CCCN(CCC)Cc1cc(C(=O)N[C@@H](Cc2ccccc2)[C@H](O)CN[C@H](C)c2ccccc2)ccc1O	–	334	–	118	83

Compound	IC50 [5] [nM]	IC50 [7] [nM]	microsomal CLint [8] [µL/min/mg]	IC50 [1] [nM]	IC50 [2] [nM]	IC50 [3] [nM]	IC50 [4] [nM]	IC50 [6] [nM]
CN1CCN(c2ccc(C(=O)N[C@@H](Cc3ccccc3)[C@H](O)CNCc3ccc(O)c(CN4CCCCC4)c3)cc2)CC1	–	158	–	36	57	28	120	102
C[C@@H](NC[C@@H](O)[C@H](Cc1ccccc1)NC(=O)c1ccc(NC2CCN(C)CC2)cc1)c1ccccc1	–	> 500	76	7	12	16	4	< 7.8
C[C@@H](NC[C@@H](O)[C@H](Cc1ccccc1)NC(=O)c1ccc(Nc2ccc(O)c(CN3CCCC3)c2)cc1)c1ccccc1	–	174	–	< 7.8	4.9	< 7.8	17	< 7.8
C[C@@H](NC[C@@H](O)[C@H](Cc1ccccc1)NC(=O)c1ccc(N(C)C2CCN(C)CC2)cc1)c1ccccc1	–	> 500	71	7.1	14	–	4.4	< 7.8
CCCN(CCC)Cc1cc(Nc2ccc(C(=O)N[C@@H](Cc3ccccc3)[C@H](O)CN[C@H](C)c3ccccc3)cc2)ccc1O	–	77	–	11	13	< 7.8	9.4	11
